Reference: ChEMBL document CHEMBL2429829, “Inhibitors of the aminoglycoside 6'-N-acetyltransferase type Ib [AAC(6')-Ib] identified by in silico molecular docking” (Bioorg Med Chem Lett, 2013)
The source made the active and inactive calls. The rule behind the calls is not given here.

Columns and labels:
[1] = Inhibition of aminoglycoside 6'-N-acetyltransferase Ib (unknown origin)-mediated acetylation expressed in Escherichia coli using 3 to 18 uM kanamycin A and 100 uM acetyl CoA as substrate preincubated for 10 mins followed by enzyme addition by spectrophotometric analysis
Summary of the method: (§1)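 Enzyme partially purified on DEAE from arabinose-induced E. coli, in 20 mM Tris pH 7.5 with 0.2 mM DTNB and 10% DMSO. Inhibitor at a range of concentrations, kanamycin A 3–18 μM, acetyl CoA 100 μM. 10 min room-temperature preincubation before enzyme. CoA-SH release read at 412 nm. Ki from initial velocities by nonlinear regression, in triplicate.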

[2] = Inhibition of aminoglycoside 6'-N-acetyltransferase Ib (unknown origin)-mediated acetylation expressed in Escherichia coli using kanamycin A and acetyl CoA as substrate at 100 uM preincubated for 10 mins followed by enzyme addition by spectrophotometric analysis relative to control
Summary of the method: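 Enzyme: thioredoxin-fused AAC(6′)-Ib, arabinose-induced in E. coli, partially purified by DEAE ion exchange. Reaction: 20 mM Tris pH 7.5, 0.2 mM DTNB, 50 μM acetyl CoA, 18 μM kanamycin A, compound at 100 μM in 10% DMSO. Mix held 10 min at room temperature before enzyme added. CoA–SH release read at 412 nm. Percent inhibition from initial velocities versus no-compound reactions; mean of three experiments.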

[3] = Inhibition of aminoglycoside 6'-N-acetyltransferase Ib (unknown origin)-mediated acetylation expressed in Escherichia coli using 5 to 72 uM acetyl CoA and 25 uM kanamycin A as substrate preincubated for 10 mins followed by enzyme addition by spectrophotometric analysis
Summary of the method: as §1, with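 “concentrations, acetyl CoA 5–72 μM,” for “concentrations,”, “25” for “3–18 μM, acetyl CoA 100”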

[4] = Inhibition of aminoglycoside 6'-N-acetyltransferase Ib (unknown origin)-mediated acetylation expressed in Escherichia coli using kanamycin A and acetyl CoA as substrate at 100 uM preincubated for 10 mins followed by enzyme addition by spectrophotometric analysis in presence of Triton X-100
Summary of the method: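 Compound at 100 μM in 10% DMSO, with 20 mM Tris pH 7.5, 0.2 mM DTNB, 50 μM acetyl CoA, 18 μM kanamycin A and 0.01% Triton X-100. Preincubated 10 min at room temperature, then partially purified enzyme added. Absorbance at 412 nm gave initial velocities. Percent inhibition taken against compound-free reactions, mean of three experiments.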

[5] = Non-competitive inhibition of aminoglycoside 6'-N-acetyltransferase Ib (unknown origin) expressed in Escherichia coli using acetyl CoA as substrate by Lineweaver-Burk plot analysis in presence of kanamycin A
Summary of the method: (§2)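 Partially purified His-Patch thioredoxin-fused enzyme from E. coli (pBAD102, arabinose-induced), in 20 mM Tris pH 7.5 with 0.2 mM DTNB. Acetyl CoA varied 5–72 μM with kanamycin A fixed at 25 μM, at several inhibitor concentrations. Mix held 10 min at room temperature before enzyme. Initial rates followed at 412 nm, mode assigned from Lineweaver-Burk plots, in triplicate.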

[6] = Competitive inhibition of aminoglycoside 6'-N-acetyltransferase Ib (unknown origin) expressed in Escherichia coli using kanamycin A as substrate by Lineweaver-Burk plot analysis in presence of acetyl CoA
Summary of the method: as §2, with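 “Kanamycin A” for “Acetyl CoA”, “3–18” for “5–72”, “acetyl CoA” for “kanamycin A”, “100” for “25”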

Row | SMILES | Ki [1] | inhibition [2] | Ki [3] | inhibition [4] | Ki [5] | Ki [6]
1 | Cc1ccc(N2C(=O)NC(=O)/C(=C\c3ccccc3OCc3ccc(C(=O)O)cc3)C2=O)cc1C | 155 µM | 27% | 297 µM |  |  | 
2 | O=C1NC(=O)N(c2ccc(Cl)cc2)C(=O)/C1=C\c1ccco1 | 33 µM | 60% | 74 µM |  |  | 
3 | CCc1ccc(N2C(=O)NC(=O)/C(=C\c3ccccc3OCc3ccc(C(=O)O)cc3)C2=O)cc1 | 139 µM | 30% | 181 µM |  |  | 
4 | O=C1/C(=C/c2ccco2)C(=O)N(c2ccc(Br)cc2)C(=S)N1c1ccccc1 |  |  |  | inactive |  | 
5 | Cc1ccc(N2C(=O)NC(=O)/C(=C\c3ccccc3OCc3ccc(C(=O)O)cc3)C2=O)cc1 | 157 µM | 30% | 258 µM |  |  | 
6 | O=C(O)c1ccccc1-c1ccc(C=C2C(=O)N(c3ccccc3)C(=S)N(c3ccccc3)C2=O)o1 |  | 52% |  |  | 35 µM | 12 µM
7 | O=C1NC(=O)N(c2ccc(O)cc2)C(=O)/C1=C/c1ccccc1OCc1ccc(C(=O)O)cc1 | 129 µM | 30% | 292 µM |  |  | 
8 | Cc1cccc(N2C(=O)/C(=C/c3ccccc3OCc3ccc(C(=O)O)cc3)C(=O)NC2=S)c1 |  | 27% |  |  | 267 µM | 141 µM
9 | O=C1NC(=O)N(c2ccccc2)C(=O)/C1=C\c1ccco1 | 15 µM | 65% | 16 µM |  |  | 
10 | Cc1cccc(N2C(=O)/C(=C/c3ccc(OCc4cccc(C(=O)O)c4)cc3)C(=O)NC2=S)c1 | 84 µM | 33% | 97 µM |  |  | 
11 | Cc1ccc(S(=O)(=O)Nc2cc3c(c4ccccc24)O[C@]2(C3)N(C)c3ccccc3C2(C)C)c(C)c1 |  | 0% |  |  |  | 
12 | O=c1[nH]c(-c2cccc(OCc3ccccc3)c2)nc2sc3c(c12)CCCC3 |  | 0% |  |  |  | 
13 | COc1cc(/C=C2\C(=O)NC(=S)N(c3ccccc3)C2=O)ccc1OCc1ccc(C(=O)O)cc1 |  | 0% |  |  |  | 
